E coli WT exp – blocks growth of wild type E. coli BW25113; growth inhibition, % at 100 µM; 0.15% of 98,000 active; OD600 absorbance; AID 710;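 active = growth inhibition above about 50% at one test dose, limit read from the data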;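 note: growth measured after 20 h incubation at 37 °C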
HePTP inh – inhibitors of human HePTP phosphatase | P35236 | recombinant HePTP phosphatase activity, OD absorbance | inhibition, % at 20 µM | 0.64% of 110,000 active | AID 521; in the data active = inhibition above about 50%;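 note: plate controls were vehicle for no effect and reference inhibitor for full effect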
Ecoli tolC – growth inhibitors of E. coli BW25113 tolC mutant; AID 573; OD615; growth inhibition, % at 10 µM (by protocol); 2.2% of 65,000 active;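 active = growth inhibition at or above a cutoff equal to the mean over every tested compound plus 3 SD, cut at about 60% in these data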;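 note: growth measured after 20 h incubation at 37 °C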
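Test system: E. coli BW25113 ΔtolC::kan bacteria | Medium: Kanamycin-containing LB broth (50 µg/mL) | Dosing: One dose of 10 µM final | Times: 20 h incubation with compound, 37 °C | Detection: Optical density read at 615 nm | Read-out basis: Percent growth inhibition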
PLAP activator – activates human placental alkaline phosphatase. activation fold at 20 µM. purified PLAP enzyme, luminescent substrate read-out; hits give high values. AID 696. P05187. 1.2% of 96,000 active; in the data active = activation fold above about 2
Target sequence (P05187 whole entry, looked up): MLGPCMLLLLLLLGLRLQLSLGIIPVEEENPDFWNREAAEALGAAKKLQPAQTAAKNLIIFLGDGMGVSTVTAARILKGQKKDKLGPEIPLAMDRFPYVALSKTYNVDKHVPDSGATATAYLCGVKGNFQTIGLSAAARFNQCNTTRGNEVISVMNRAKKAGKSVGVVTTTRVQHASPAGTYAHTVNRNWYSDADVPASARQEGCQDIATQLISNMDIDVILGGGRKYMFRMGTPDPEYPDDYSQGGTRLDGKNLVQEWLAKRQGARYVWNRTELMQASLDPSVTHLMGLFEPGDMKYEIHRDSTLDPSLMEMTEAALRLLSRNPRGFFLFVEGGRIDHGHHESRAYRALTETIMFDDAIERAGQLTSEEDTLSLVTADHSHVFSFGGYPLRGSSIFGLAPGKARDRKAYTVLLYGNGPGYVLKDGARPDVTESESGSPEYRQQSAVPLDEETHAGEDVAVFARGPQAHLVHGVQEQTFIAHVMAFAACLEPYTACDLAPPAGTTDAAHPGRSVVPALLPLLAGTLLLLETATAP
AP ELISA ortho – orthogonal test for alternative complement pathway inhibitors. Human serum alternative complement pathway, LPS-coated ELISA, C3 deposition; tested in compound mixtures. inhibition, % at 5 µM. 0.08% of 62,000 active;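 active = inhibition above 30% in each of the two pooled mixtures holding the compound, so the lower value exceeds 30%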;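 note: 0% = serum in Mg-EGTA without compound and 100% = EDTA serum blank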
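Assay system: human serum alternative complement pathway, C3 deposition on LPS-coated wells; Dosing: 5 µM per compound in ten-compound mixtures; Detection: Anti-C3 ELISA, OD 450 nm; Buffer or medium: Mg2+-EGTA GVB++ buffer containing human serum at 1:15 dilution; Timing: 1 h at 37 °C; Replication: two different pools per compound.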
Active calls of the source: *; nt = no result given. A selection: hits, their analogues and other compounds. The true share with any hit is near 2.3%.

SMILES | E coli WT exp | HePTP inh | Ecoli tolC | PLAP activator | AP ELISA ortho
CCCCCSc1nnc(-c2cc(Br)ccc2N)c(=O)[nH]1 | 5 | 4 | 100* | 1.1 | 7
COc1cccc(C(=O)Nc2nnc(-c3cccs3)s2)c1 | -26 | nt | nt | 0.8 | nt
Clc1cccc(-c2cc3nc4c(c(N5CCOCC5)n3n2)CCCC4)c1 | -4 | -11 | 25 | 1.8 | -2
Brc1ccc(-c2nc(-c3cccnc3)no2)o1 | -2 | 12 | -8 | 1 | 22
CCCOc1cccc(C(=O)Nc2cccc(S(N)(=O)=O)c2)c1 | nt | -3 | nt | nt | nt
CCOC(=O)C1CCCN(S(=O)(=O)c2ccc(Br)s2)C1 (centres undefined) | -1 | 8 | 28 | 1.1 | 10
Nc1nc(-c2ccccc2)cs1 | 5 | nt | nt | 0.8 | nt
CCOC(=O)N1CCC(Nc2nc3ccccc3nc2NS(=O)(=O)c2ccc(Cl)cc2)CC1 | 0 | 2 | 80* | 1 | 18
COc1ccccc1N1CCN(C(=O)c2cc(C3CC3)on2)CC1 | -4 | 5 | 2 | 1.3 | -9
COc1ccc(CSC(=N)N)cc1[N+](=O)[O-] | 6 | nt | nt | 2.7* | nt
O=C(Nc1nnc(-c2ccco2)s1)c1ccco1 | nt | -7 | nt | nt | nt
Cc1ccc(NC(=O)CN(C)Cc2nc3ccccc3c(=O)[nH]2)c(Br)c1 | 1 | nt | nt | 2.2* | nt
Cn1c(-c2ccccc2)cnc1SCc1nc2ccccc2c(=O)[nH]1 | 8 | 11 | 24 | 2.5* | 11
CCOC(=O)c1ccc(Nc2ncnc3nc[nH]c23)cc1 | -2 | 5 | 15 | 1.2 | -1
Cc1ccc(C2N(Cc3ccccc3)CCN2Cc2ccccc2)s1 | nt | -1 | nt | nt | nt
Cc1cc2ncc(-c3ccc(Cl)cc3)c(N)n2n1 | 20 | 15 | 17 | 2* | 28
COC(=O)c1cc(C(=O)NC2CCSC2=O)cc([N+](=O)[O-])c1 (centres undefined) | nt | 102* | nt | nt | nt
CC(=O)/C(=C(/C)O)c1cc(C(C)(C)C)c(O)c(O)c1C(C)(C)C | nt | 1 | nt | nt | nt
CC(C)c1ccc2oc(=O)cc(CN3CCN(c4ccc(F)cc4)CC3)c2c1 | -15 | 3 | 37 | 1.1 | 40*
Cc1ccc(C(=O)O)cc1-n1c(C)ccc1C | nt | 104* | nt | nt | nt
CCOC(=O)CSc1nc2sc3c(c2c(=O)n1-c1ccccc1C)CCc1ccccc1-3 | nt | 1 | nt | nt | nt
O=c1[nH]cnc2scc(C3COc4ccccc4O3)c12 (centres undefined) | 4 | 6 | 22 | 2.1* | 11
CC1CC(C)CN(C(=O)CSc2nnc(-c3ccc(Cl)s3)o2)C1 (centres undefined) | -2 | -12 | 71* | 1.1 | 14
C=C(C)Cn1c(Sc2nc3ccccc3[nH]2)nc2c1c(=O)[nH]c(=O)n2C | 6 | -1 | -3 | 2.1* | -11
O=C(Nc1ccccc1)Nc1nnc(-c2ccc(Cl)cc2)s1 | nt | -8 | nt | nt | nt
SMILES | E coli WT exp | HePTP inh | Ecoli tolC | PLAP activator | AP ELISA ortho
Cc1cc(C)c(OCC(=O)Nc2ccc(F)cc2)c(C)c1 | nt | -3 | nt | nt | nt
COc1cc(C2C(C(=O)c3ccc(C)o3)=C(O)C(=O)N2c2cc(C)on2)cc(Br)c1O (centres undefined) | -8 | 1 | 65* | 0.9 | 19
COc1ccccc1N1CCN(CC(O)COc2ccc(C34CC5CC(CC(C5)C3)C4)cc2)CC1 (centres undefined) | nt | 0 | nt | nt | nt
CC1CCc2c(sc(NC(=O)c3cccc(C(=O)O)c3)c2C(N)=O)C1 (centres undefined) | nt | 103* | nt | nt | nt
O=C1CC(c2ccccc2)CC(O)=C1C=Nc1ccc(Cl)cc1C(=O)c1ccccc1 (centres undefined) | nt | -6 | nt | nt | nt
CN1CCN(S(=O)(=O)c2cc(Cl)ccc2Br)CC1 | nt | 10 | nt | nt | nt
CCOc1ccc(N(CC(=O)Nc2cccc(OC)c2)S(=O)(=O)c2c(C)noc2C)cc1 | -21 | -1 | 70* | 1.8 | -6
Cc1cc(N2CCN(c3ccccc3)CC2)nc(-n2nc(C)cc2C)n1 | 5 | -13 | 71* | 1.4 | 1
Cn1c(C(=O)NCCCN2CCOCC2)cc2c(=O)n(C)c3ccccc3c21 | 0 | 11 | 10 | 1.8 | 16
CC(C)C(=O)Nc1ccc(Cl)c(-c2nc3cc(Cl)ccc3o2)c1 | nt | -9 | nt | nt | nt
Cc1ccc2nc(/N=C(/N)NC(=O)Cc3ccccc3)nc(C)c2c1 | nt | -15 | nt | nt | nt
CCOC(=O)c1cccc(NC(=O)c2cc3sccc3n2C)c1 | -11 | -7 | 73* | 0.7 | 5
O=C(O)CN1C(=O)/C(=C/c2cccc(OCc3ccccc3Cl)c2)SC1=S | nt | 19 | nt | nt | nt
COc1cccc(NC(=S)NNC(=O)c2c([N+](=O)[O-])c(C)nn2C)c1 | 2 | nt | nt | 2.1* | nt
CCCn1c(SCC(=O)c2cc(C)c(C)cc2C)n[nH]c1=O | -2 | nt | nt | 2.2* | nt
O=c1oc2c(CN3CCCCC3)c(O)ccc2cc1-c1nc2ccccc2[nH]1 | nt | 0 | -5 | 2.2* | 11
O=c1c2cc(Br)ccc2nc(-c2cccc(C(F)(F)F)c2)n1O | 63* | nt | nt | 1 | nt
Cc1cccnc1NC(=O)c1c(O)c2cccc3c2n(c1=O)CCC3 | -3 | -8 | 70* | 0.9 | 15
COc1ccccc1N1CCN(C(=O)Nc2cccc(Cl)c2)CC1 | 2 | nt | nt | 0.8 | nt
O=C1c2ccccc2C(=O)c2c1c(Cl)c(Cl)c(Cl)c2N1CCOCC1 | nt | -3 | nt | nt | nt
COc1cc(C2C(C(=O)c3ccco3)=C(O)C(=O)N2c2cc(C)on2)cc(Br)c1O (centres undefined) | 7 | -10 | 23 | 0.9 | 8
CCc1ccc2oc(=O)cc(CN3CCN(c4ccc(F)cc4)CC3)c2c1 | -11 | 3 | 1 | 1.1 | 12
NC(N)=N/N=C/c1ccccc1 | -9 | nt | nt | 0.9 | nt
CC(=O)c1sc(NC(=O)C2(F)C(F)(F)C(F)(F)C(F)(F)C(F)(F)C2(F)F)nc1C | 8 | 0 | 100* | 1.2 | 3
Cn1c(SCc2nc3ccccc3c(=O)[nH]2)nnc1-c1ccco1 | 8 | -4 | -2 | 0.9 | 12
SMILES | E coli WT exp | HePTP inh | Ecoli tolC | PLAP activator | AP ELISA ortho
O=C(CSc1ncn[nH]1)Nc1ccccc1-c1ccccc1 | 8 | nt | nt | 1.4 | nt
NC(=O)C1CCN(Cc2nc3cc(Cl)ccc3c(=O)[nH]2)CC1 | -1 | nt | nt | 2* | nt
CCCCOc1ccc(S(=O)(=O)n2c(C)nc3ccccc32)cc1 | 5 | 11 | 94* | 1.1 | 9
O=C(Cc1cccs1)Nc1cccc(/C=C/C(=O)c2ccccc2)c1 | nt | 0 | nt | nt | nt
O=c1c2ccccc2n(Cc2ccc(F)cc2)c(=O)n1C1CCCC1 | -11 | 0 | 76* | 0.7 | 3
COc1cccc2sc(Nc3nnc(-c4ccc(F)cc4)o3)nc12 | -14 | nt | nt | 2.4* | nt
FC(F)(F)c1cnc(Oc2ccccc2-c2nnco2)c(Cl)c1 | -3 | nt | nt | 2.3* | nt
N#C/C(=C(/O)CSc1ccccc1C(=O)O)c1nc2ccccc2s1 | -5 | nt | nt | 1.1 | nt
COc1cc(/C=C2/SC(=S)NC2=O)cc(Cl)c1OCc1cccc2ccccc12 | nt | 102* | nt | nt | nt
Fc1cccc2sc(Nc3nnc(-c4ccco4)o3)nc12 | -6 | -3 | 99* | 1.5 | 3
CC(=O)NN1C(=O)/C(=C/c2cc3c(cc2[N+](=O)[O-])OCO3)SC1=S | nt | 93* | nt | nt | nt
Cc1onc(-c2ccccc2Cl)c1C(=O)N1CCN(c2ccc(Cl)cc2[N+](=O)[O-])CC1 | nt | 7 | nt | nt | nt
C/C(=N/N1CCN(Cc2ccccc2)CC1)c1ccc(Cl)cc1 | nt | -11 | nt | nt | nt
